Laboratory results published in publication PMC7966865 (Molecular Metabolism, 2021).

What was measured:
[1] = test system: endogenous FOXO1 target gene expression (G6pc, Pck1, Foxo1 mRNA) in primary hepatocytes; experiment: cAMP/Dex-induced gene expression; type: cell-based; conditions: primary mouse hepatocytes, insulin 100 nM, 6 h; for cAMP/Dex-induced G6pc mRNA expression / cAMP/Dex-induced Pck1 mRNA expression: FOXO1 inhibitors 10 μM; for effect on Foxo1 mRNA levels: cAMP + Dex, compound 10 10 μM
In short: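 Hepatocytes from 8–10-week-old male C57/BL6 mice, plated on collagen at 200,000 cells/well, recovered 4–5 h, then serum-reduced (1% FBS M199, G418) 15–16 h. Stimulation: cAMP 100 μM + dexamethasone 1 μM, with test compound (10 μM, or 10 nM–10 μM). q-RT-PCR normalized to Ppia. For IC50: 0% = unstimulated, 100% = cAMP + Dex; 3–6 wells/concentration; 4 experiments pooled; 4-parameter fit.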

[2] = test system: normal C57 mice / control mice (Foxo1 flox/flox); experiment: Pyruvate tolerance test; type: in vivo, mouse
[3] = test system: liver-specific Foxo1 knockout (LKO) mice; experiment: Pyruvate tolerance test; type: in vivo, mouse; conditions: three doses
In short: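 Liver-specific Foxo1 knockout mice (Albumin-Cre; Foxo1 flox/flox), male and female, were randomized by body weight and fed glucose. They received three oral doses of test compound at 10 ml/kg (8 am, 5 pm, 8 am), at 16 mg/kg in Optiform Select #8 or 30 mg/kg in 5% DMSO/95% PEG-400. After fasting, they were given sodium pyruvate 2 g/kg i.p. in saline. Tail glucose was read at 0–120 min. N = 7–15; tested once.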

pGK-FFluc = experiment: Non-specific activity: constitutive pGK-FFluc reporter in HEK293 cells; type: cell-based; conditions: Homo sapiens, HEK293, read-out: Non-specific activities pGK-FFluc IC50
In short: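 In the wild-type FOXO1 format, HEK293 cells in EMEM with 1% FBS were co-transfected with IRE-NanoLuc, constitutive pGK-firefly luciferase and the FOXO1-WT plasmid. Test compound was dosed right after transfection as a 10-point half-log series in duplicate, at 0.5% final DMSO. After 24 h, lysates were read by Nano-Glo Dual-Luciferase. Relative IC50 came from a four-parameter fit, with at least two experiments.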

pCMV-Rluc = experiment: Non-specific activity: constitutive pCMV-Rluc reporter in HEK293 cells; type: cell-based; conditions: Homo sapiens, HEK293, read-out: Non-specific activities pCMV-Rluc IC50
In short: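 HEK293 cells in EMEM with 1% FBS were co-transfected with IRE-firefly luciferase, constitutive CMV-Renilla luciferase and a forkhead factor or RFP control plasmid. Test compound was added immediately as a 10-point half-log series in duplicate, at 0.5% final DMSO. After 24 h, lysates were read by Dual-Glo luciferase. Relative IC50 came from a four-parameter fit, with at least two independent experiments.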

Cell viability = type: cell-based; conditions: human
In short: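 HEK293 cells were seeded overnight in EMEM with 1% FBS and then transfected for reporter assays. Test compound was added right after transfection as a 10-point half-log dilution in duplicate, at 0.5% final DMSO. After 24 h at 37 °C, medium taken off the cells was assayed for lactate dehydrogenase activity by LDH-Glo luminescence. At least two independent experiments were run.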

Mouse PK = type: in vivo
In short: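 Male ICR mice (N = 3 per route) were dosed with test compound in Solutol HS-15:saline (5:95 v/v), i.v. at 1 mg/kg or p.o. at 10 mg/kg. Blood was sampled at 0.083–24 h (8 time points) and processed to plasma. Plasma levels were measured by LC-MS/MS and used to calculate PK parameters.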

db/db mice = experiment: Chronic study in db/db mice; type: in vivo, mouse; conditions: for ALT / AST: 6-h-fasted plasma; for hepatic histology (H&E): after 10 days of treatment; for glucose levels during ITT: day 9, i.p. insulin 0.75U/kg, all time points; for HOMA-IR index (worsening of insulin resistance over the study) / HOMA-β: calculated from fasting glucose and insulin
In short: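 Male db/db mice (C57BL/6J background), 6–7 weeks old, were acclimated for 2 weeks and randomized by weight and glucose. They received vehicle, test compound or rosiglitazone (10 mg/kg in 0.5% methylcellulose) orally for 10 days. Body weight was recorded each morning before dosing. 6-h-fasted glucose and ELISA insulin on days 0, 5 and 10 gave HOMA-IR and HOMA-β. Fasted plasma ALT/AST were measured colorimetrically. N = 6–8.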

[4] = test system: STZ-induced diabetic mice; experiment: Chronic study in streptozotocin; type: in vivo, mouse
In short: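 Male C57BL/6J mice received STZ 50 mg/kg i.p. in citrate buffer pH 4.5 for 5 days, until glucose reached 300–450 mg/dL, then were randomized. Human recombinant FGF21 was given s.c. at 0.45 mg/kg daily from day 1. Test compound in Solutol HS-15:saline (5:95) was given p.o. at 32 mg/kg/dose twice daily from day 4. Readings: 6-h-fasted plasma TG (colorimetric), body weight change day 10 vs day 0, and day-11 perigonadal fat weight. N = 5–6.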

[5] = male, ICR, mouse, plasma, iv, 1 mg/kg
[6] = male, ICR, mouse, plasma, po, 10 mg/kg

CCn1cc(C(=O)O)c(=O)c2c(N)c(F)c(NC3CCCCC3)cc21 [AS1842856, reference compound]
cAMP/Dex-induced G6pc mRNA expression [1]: significantly suppressed
cAMP/Dex-induced Pck1 mRNA expression [1]: significantly suppressed
glucose excursion during PTT ([2]; 4-h-fasted mice, higher dose level (30 or 100 mg/kg/dose tested) p.o.): significantly lowered glucose excursion
glucose levels during PTT ([2]; overnight-fasted C57 mice and control mice, 30 mg/kg p.o., three doses): able to reduce glucose levels
glucose levels during PTT ([3]; liver Foxo1 knockouts, 30 mg/kg/dose p.o.): reduced glucose levels

CN1CCN(c2ccc(C(=O)Nc3cc(-c4nc5ccccc5[nH]4)n[nH]3)cc2)CC1 [Compound 10, N-[3-(1H-1,3-benzodiazol-2-yl)-1H-pyrazol-5-yl]-4-(4-methylpiperazin-1-yl)benzamide]
IC50 (pGK-FFluc): > 10 µM
IC50 (pCMV-Rluc): > 24 µM
CC50 at 24 h (Cell viability): > 24 µM
effect on Foxo1 mRNA levels [1]: did not affect
cAMP/Dex-induced G6pc mRNA expression [1]: significantly suppressed
cAMP/Dex-induced Pck1 mRNA expression [1]: significantly suppressed
CL (Mouse PK; male ICR mice, IV 1 mg/kg): 22.7 mL/kg∗min
AUCinf (Mouse PK; male ICR mice, IV 1 mg/kg, plasma): 1.86 μM∗h
AUCinf (Mouse PK; male ICR mice, PO 10 mg/kg, plasma): 4.66 μM∗h
Vd (Mouse PK; [5]): 1.71 L/kg
half-life (Mouse PK; [5]): 73.8 min
bioavailability (Mouse PK; male, ICR, mouse, plasma, oral, 10 mg/kg): 25.5%
Cmax (Mouse PK; [6]): 1620 nM
Tmax (Mouse PK; [6]): 40.2 min
glucose lowering during PTT ([2]; normal C57 mice fasted overnight (16 h), 16 mg/kg p.o., three doses): ineffective at lowering glucose
glucose levels during PTT ([3]; LKO mice, 16 mg/kg/dose p.o.): failed to reduce glucose levels
reduced food intake (trend) (db/db mice; db/db mice, follow-up study, vs vehicle): 12%
plasma TG (db/db mice; male db/db mice, 6-h-fasted): no significant effects
plasma total cholesterol (TC) (db/db mice; male db/db mice, 6-h-fasted): no significant effects
ALT (db/db mice; male db/db mice): not affected
AST (db/db mice; male db/db mice): not affected
hepatic histology (H&E) (db/db mice; male db/db mice): no apparent effect
glucose levels during ITT (db/db mice; male db/db mice): significantly reduced glucose levels
blood glucose (db/db mice; male db/db mice, p.o. twice daily, ten days): reduced blood glucose to an extent similar to the PPARγ agonist rosiglitazone
weight loss (trend) (db/db mice; male db/db mice, ten days): 5%
insulin levels (db/db mice; male db/db mice, ten days, 6 h fast): did not significantly affect
HOMA-IR index (worsening of insulin resistance over the study) (db/db mice; male db/db mice, ten days): staunched
HOMA-β (db/db mice; male db/db mice, ten days): tended to be improved
body weight ([4]; day 10 compared to day 0): trend toward reduced body weight
reduction in perigonadal fat pad weight ([4]; end of the study (day 11)): > 50%

CN(CCOc1ccc(CC2SC(=O)NC2=O)cc1)c1ccccn1 (centres unmarked) [rosiglitazone, reference compound]
plasma TG (db/db mice; male db/db mice, 6-h-fasted): reduced plasma TG
ALT (db/db mice; male db/db mice): not affected
AST (db/db mice; male db/db mice): not affected
hepatic histology (H&E) (db/db mice; male db/db mice): exacerbated hepatic steatosis
glucose levels during ITT (db/db mice; male db/db mice): significantly reduced glucose levels
body weight (db/db mice; male db/db mice, rosiglitazone 10 mg/kg, ten days): weight gain
HOMA-IR index (worsening of insulin resistance over the study) (db/db mice; male db/db mice, ten days): staunched
HOMA-β (db/db mice; male db/db mice, ten days): tended to be improved

insulin
effect on Foxo1 mRNA levels [1]: did not affect
cAMP/Dex-induced G6pc mRNA expression [1]: significantly suppressed
cAMP/Dex-induced Pck1 mRNA expression [1]: significantly suppressed

B1: FGF21: Human recombinant FGF21 (Sino Biological), fibroblast growth factor 21 (protein, UniProt Q9NSA1 29-209, looked up)
Fibroblast growth factor 21: HPIPDSSPLLQFGGQVRQRYLYTDDAQQTEAHLEIREDGTVGGAADQSPESLLQLKALKPGVIQILGVKTSRFLCQRPDGALYGSLHFDPEACSFRELLLEDGYNVYQSEAHGLPLHLPGNKSPHRDPAPRGPARFLPLPGLPPALPEPPGILAPQPPDVGSSDPLSMVGPSQGRSPSYAS
plasma TG ([4]; 6-h fast): significantly reduced
